One test deals with Nociceptin receptor (Homo sapiens, UniProt P41146). As to the kind of experiment: Antagonist activity at human recombinant NOP receptor expressed in CHO cells coexpressing alphaqi5 assessed as inhibition of N/OFQ-induced intracellular calcium mobilization. It is filed as functional, cell-based.
Test [1] deals with T1, Delta-type opioid receptor (Homo sapiens, UniProt P41143). Put plainly: Antagonist activity at human recombinant delta opioid receptor expressed in CHO cells coexpressing alphaqi5 assessed as inhibition of DPDPE-induced intracellular calcium mobilization. The format is functional, cell-based. The method, boiled down: (§1)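 Calcium mobilization in human receptor cells. NK-1, B2 and UT recombinant in CHO. MOP, DOP, KOP and NOP in CHO cells carrying chimeric Gαqi5. Native PAR2 in A549 cells. Mean ± SEM of three experiments in duplicate.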
T1 sequence (P41143 whole entry): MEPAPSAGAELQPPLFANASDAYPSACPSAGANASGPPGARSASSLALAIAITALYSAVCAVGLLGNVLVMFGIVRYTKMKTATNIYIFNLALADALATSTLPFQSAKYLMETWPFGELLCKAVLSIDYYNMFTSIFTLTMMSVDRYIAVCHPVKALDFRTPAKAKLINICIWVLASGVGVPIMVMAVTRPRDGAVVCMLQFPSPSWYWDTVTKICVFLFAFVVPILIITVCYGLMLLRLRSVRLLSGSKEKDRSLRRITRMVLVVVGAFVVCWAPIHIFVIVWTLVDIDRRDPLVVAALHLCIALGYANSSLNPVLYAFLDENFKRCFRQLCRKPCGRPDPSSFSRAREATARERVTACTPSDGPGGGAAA

For test [2], the target named is T2, Neuropeptide S receptor (Mus musculus) (UniProt Q8BZP8).
T2 sequence (whole entry): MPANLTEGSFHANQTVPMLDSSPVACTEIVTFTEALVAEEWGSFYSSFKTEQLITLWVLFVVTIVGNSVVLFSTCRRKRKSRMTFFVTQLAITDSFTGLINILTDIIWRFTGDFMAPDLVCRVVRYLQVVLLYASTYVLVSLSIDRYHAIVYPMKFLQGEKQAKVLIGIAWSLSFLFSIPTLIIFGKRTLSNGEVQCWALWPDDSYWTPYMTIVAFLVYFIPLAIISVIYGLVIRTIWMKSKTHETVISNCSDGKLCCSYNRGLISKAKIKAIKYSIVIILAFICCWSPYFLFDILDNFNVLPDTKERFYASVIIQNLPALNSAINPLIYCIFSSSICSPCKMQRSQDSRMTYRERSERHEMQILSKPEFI
Put plainly: Antagonist activity at mouse NPSR expressed in HEK293 cells assessed as inhibition of NPS-induced response by Schild analysis. It is filed as functional, cell-based. Summed up:
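Calcium mobilization in HEK293 cells stably expressing mouse NPSR, at 37 °C with three mixing cycles after antagonist injection. NPS concentration-response curves were run without and with antagonist at 0.1-10 µM, and pKB with 95% confidence limits was derived from the curve shifts. Mean ± SEM of four separate experiments in duplicate.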

The target of a further test is T3, B2 bradykinin receptor (Homo sapiens, UniProt P30411).
T3 sequence (P30411 whole entry): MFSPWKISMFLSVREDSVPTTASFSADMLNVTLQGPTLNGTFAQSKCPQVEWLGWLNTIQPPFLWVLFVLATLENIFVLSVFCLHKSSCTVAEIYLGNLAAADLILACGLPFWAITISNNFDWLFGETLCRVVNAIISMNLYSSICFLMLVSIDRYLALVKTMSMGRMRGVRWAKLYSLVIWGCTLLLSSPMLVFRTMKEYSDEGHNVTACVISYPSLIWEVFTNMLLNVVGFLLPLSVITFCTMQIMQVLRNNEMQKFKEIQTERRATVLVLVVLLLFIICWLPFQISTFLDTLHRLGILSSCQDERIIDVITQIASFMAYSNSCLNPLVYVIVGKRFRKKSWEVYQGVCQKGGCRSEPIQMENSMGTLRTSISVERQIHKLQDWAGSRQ
As to the kind of experiment: Antagonist activity at human recombinant bradykinin 2 receptor expressed in CHO cells assessed as inhibition of bradykinin-induced intracellular calcium mobilization. The format is functional, cell-based. The method, boiled down: as §1

The next test has as its target T4, Urotensin-2 receptor (Homo sapiens, UniProt Q9UKP6).
T4 sequence (Q9UKP6 whole entry): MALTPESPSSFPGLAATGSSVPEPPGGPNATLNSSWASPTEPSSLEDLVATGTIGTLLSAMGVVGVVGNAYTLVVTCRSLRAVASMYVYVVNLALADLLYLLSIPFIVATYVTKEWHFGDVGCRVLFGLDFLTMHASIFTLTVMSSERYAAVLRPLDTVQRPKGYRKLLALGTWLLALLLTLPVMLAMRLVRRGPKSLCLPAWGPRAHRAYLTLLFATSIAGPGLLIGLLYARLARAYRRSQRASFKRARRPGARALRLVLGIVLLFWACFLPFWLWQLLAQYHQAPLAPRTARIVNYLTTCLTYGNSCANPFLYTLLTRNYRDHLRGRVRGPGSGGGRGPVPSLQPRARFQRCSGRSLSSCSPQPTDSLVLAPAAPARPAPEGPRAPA
Put plainly: Antagonist activity at human recombinant urotensin 2 receptor expressed in CHO cells assessed as inhibition of urotensin 2-induced intracellular calcium mobilization. It is filed as functional, cell-based.

Test [3] addresses T5, Mu-type opioid receptor (Homo sapiens, UniProt P35372). Put plainly: Antagonist activity at human recombinant mu opioid receptor expressed in CHO cells coexpressing alphaqi5 assessed as inhibition of dermorphin-induced intracellular calcium mobilization. It is filed as functional, cell-based.
The target in test [4] is T6, B2 bradykinin receptor (Homo sapiens) (UniProt P30411).
T6 sequence (whole entry): T3 sequence (P30411 whole entry)
Put plainly: Antagonist activity at human recombinant bradykinin 2 receptor expressed in CHO cells assessed as inhibition of bradykinin-induced intracellular calcium mobilization at up to 10 uM. It is filed as functional, cell-based. The method, boiled down:
(§2)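 Calcium mobilization in human receptor cells. NK-1, B2 and UT recombinant in CHO. MOP, DOP, KOP and NOP in CHO cells carrying chimeric Gαqi5. Native PAR2 in A549 cells. […] Mean ± SEM of three experiments in duplicate.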

The target of test [5] is T1, Delta-type opioid receptor. Put plainly: Antagonist activity at human recombinant delta opioid receptor expressed in CHO cells coexpressing alphaqi5 assessed as inhibition of DPDPE-induced intracellular calcium mobilization at up to 10 uM. The format is functional, cell-based. The method, boiled down: as §1
Test [6] has as its target T7, Kappa-type opioid receptor (Homo sapiens, UniProt P41145). As to the kind of experiment: Antagonist activity at human recombinant kappa opioid receptor expressed in CHO cells coexpressing alphaqi5 assessed as inhibition of dynorphin A-induced intracellular calcium mobilization at up to 10 uM. It is filed as functional, cell-based. The method, boiled down: as §2
Test [7] has as its target T5, Mu-type opioid receptor. Put plainly: Antagonist activity at human recombinant mu opioid receptor expressed in CHO cells coexpressing alphaqi5 assessed as inhibition of dermorphin-induced intracellular calcium mobilization at up to 10 uM. It is filed as functional, cell-based. Summed up: as §2
The target in test [8] is Proteinase-activated receptor 2 (Homo sapiens) (UniProt P55085). Put plainly: Antagonist activity at human recombinant PAR2 expressed in A549 cells assessed as inhibition of SLIGKV-NH2-induced intracellular calcium mobilization at up to 10 uM. The format is functional, cell-based.
In test [9] the target is T2, Neuropeptide S receptor (Mus musculus). As to the kind of experiment: Antagonist activity at mouse NPSR expressed in HEK293 cells assessed as inhibition of NPS-induced response. The format is functional, cell-based. Summed up: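 HEK293 cells stably expressing mouse NPSR, calcium mobilization. Inhibition response curves to test peptides against 30 nM NPS, run at 37 °C with three up-and-down mixing cycles right after antagonist injection to aid diffusion. Mean of at least four separate experiments performed in duplicate.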

Test [10] concerns the target T8, Proteinase-activated receptor 2 (Homo sapiens, UniProt P55085).
T8 sequence (P55085 whole entry): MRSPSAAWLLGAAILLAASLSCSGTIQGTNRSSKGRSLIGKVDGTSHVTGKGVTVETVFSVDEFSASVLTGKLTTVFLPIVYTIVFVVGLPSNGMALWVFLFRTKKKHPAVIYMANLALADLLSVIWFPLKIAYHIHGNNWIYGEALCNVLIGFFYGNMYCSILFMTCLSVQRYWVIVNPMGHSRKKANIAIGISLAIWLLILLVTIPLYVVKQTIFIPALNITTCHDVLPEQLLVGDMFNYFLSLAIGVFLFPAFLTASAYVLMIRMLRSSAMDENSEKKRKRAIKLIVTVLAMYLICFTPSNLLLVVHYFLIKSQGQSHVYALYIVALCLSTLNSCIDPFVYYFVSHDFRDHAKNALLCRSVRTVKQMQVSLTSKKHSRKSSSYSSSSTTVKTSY
Put plainly: Antagonist activity at human recombinant PAR2 expressed in A549 cells assessed as inhibition of SLIGKV-NH2-induced intracellular calcium mobilization. The format is functional, cell-based.

Test [11] concerns the target T2, Neuropeptide S receptor (Mus musculus). Put plainly: Agonist activity at mouse NPSR expressed in HEK293 cells up to 10 uM by calcium mobilization assay. The format is functional, cell-based. Summed up: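 HEK293 cells stably expressing mouse NPSR; intracellular calcium mobilization measured after peptide addition, concentration-response curves giving pEC50 and Emax as % over basal. Mean of at least four separate experiments performed in duplicate.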

Test [12] has the same target. As to the kind of experiment: Antagonist activity at mouse NPSR expressed in HEK293 cells assessed as inhibition of NPS-induced increase in intracellular calcium mobilization by Schild analysis at room temperature. It is filed as functional, cell-based. Summed up:
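Schild-type experiment in HEK293 cells expressing mouse NPSR by calcium mobilization, using NPS concentration-response curves with added antagonist, run under the earlier conditions without 37 °C and without post-injection mixing.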

In test [13] the target is T7, Kappa-type opioid receptor. As to the kind of experiment: Antagonist activity at human recombinant kappa opioid receptor expressed in CHO cells coexpressing alphaqi5 assessed as inhibition of dynorphin A-induced intracellular calcium mobilization. It is filed as functional, cell-based. The method, boiled down:
as §1

In the next test the target is Substance-P receptor (Homo sapiens, UniProt P25103). As to the kind of experiment: Antagonist activity at human recombinant NK1 receptor expressed in CHO cells assessed as inhibition of substance P-induced intracellular calcium mobilization.
Sequence of Substance-P receptor (P25103 whole entry): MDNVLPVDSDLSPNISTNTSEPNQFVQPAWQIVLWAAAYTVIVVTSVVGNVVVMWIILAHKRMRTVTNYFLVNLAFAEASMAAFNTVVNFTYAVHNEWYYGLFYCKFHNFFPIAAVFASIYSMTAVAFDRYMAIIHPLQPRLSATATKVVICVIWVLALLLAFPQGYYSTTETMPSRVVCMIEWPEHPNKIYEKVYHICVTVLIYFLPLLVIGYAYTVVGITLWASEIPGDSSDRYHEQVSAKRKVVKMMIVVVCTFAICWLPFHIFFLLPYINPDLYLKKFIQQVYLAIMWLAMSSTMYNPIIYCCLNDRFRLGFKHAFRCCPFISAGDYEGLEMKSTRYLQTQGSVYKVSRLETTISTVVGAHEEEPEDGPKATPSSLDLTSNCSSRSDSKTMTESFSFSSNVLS

The source made the active and inactive calls. The calls are words filed in the database; no cut-off is given here. Square brackets hold non-standard residues; d marks the D form. Peptide text beside a SMILES is read from it. dTle = CC(C)(C)[C@@H](N)C(=O)O Some results are limits rather than exact numbers.

T7 sequence (P41145 whole entry): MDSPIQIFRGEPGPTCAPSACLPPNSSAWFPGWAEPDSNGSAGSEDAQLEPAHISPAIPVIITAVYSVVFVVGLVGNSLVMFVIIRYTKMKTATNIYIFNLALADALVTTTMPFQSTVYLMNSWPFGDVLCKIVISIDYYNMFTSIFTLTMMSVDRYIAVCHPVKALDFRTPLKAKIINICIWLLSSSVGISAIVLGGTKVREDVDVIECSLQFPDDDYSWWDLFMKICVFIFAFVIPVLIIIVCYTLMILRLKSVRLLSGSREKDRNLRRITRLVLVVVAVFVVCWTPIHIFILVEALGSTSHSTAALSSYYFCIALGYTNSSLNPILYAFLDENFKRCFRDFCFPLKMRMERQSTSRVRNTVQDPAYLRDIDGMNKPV
T5 sequence (P35372 whole entry): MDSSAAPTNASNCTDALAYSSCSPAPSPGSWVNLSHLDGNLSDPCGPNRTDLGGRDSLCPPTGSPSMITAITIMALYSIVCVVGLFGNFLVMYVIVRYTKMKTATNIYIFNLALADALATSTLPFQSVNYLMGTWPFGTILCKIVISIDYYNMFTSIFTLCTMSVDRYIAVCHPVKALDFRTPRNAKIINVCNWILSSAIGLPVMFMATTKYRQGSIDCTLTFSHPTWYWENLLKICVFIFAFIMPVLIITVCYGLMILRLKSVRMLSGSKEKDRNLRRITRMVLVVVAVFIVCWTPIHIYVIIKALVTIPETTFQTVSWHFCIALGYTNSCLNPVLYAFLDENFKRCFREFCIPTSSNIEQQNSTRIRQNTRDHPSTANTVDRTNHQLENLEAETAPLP
Sequence of Nociceptin receptor (P41146 whole entry): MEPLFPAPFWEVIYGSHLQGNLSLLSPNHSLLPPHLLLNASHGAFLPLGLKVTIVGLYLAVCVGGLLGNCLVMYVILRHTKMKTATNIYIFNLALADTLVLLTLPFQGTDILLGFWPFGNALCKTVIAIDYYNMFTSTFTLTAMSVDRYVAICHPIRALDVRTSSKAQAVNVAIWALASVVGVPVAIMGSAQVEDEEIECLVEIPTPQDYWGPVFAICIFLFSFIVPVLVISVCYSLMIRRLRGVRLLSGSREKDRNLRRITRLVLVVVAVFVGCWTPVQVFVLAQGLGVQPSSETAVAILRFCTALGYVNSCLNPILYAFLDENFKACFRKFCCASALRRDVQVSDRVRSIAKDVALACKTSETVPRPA

Regarding `CSCC[C@H](NC(=O)CNC(=O)[C@@H](NC(=O)CNC(=O)[C@@H](NC(=O)[C@H](NC(=O)[C@H](CC(N)=O)NC(=O)[C@H](CCCNC(=N)N)NC(=O)[C@H](Cc1ccccc1)NC(=O)[C@@H](N)CO)C(C)(C)C)C(C)C)[C@@H](C)O)C(=O)N[C@@H](CCCCN)C(=O)N[C@@H](CCCCN)C(=O)N[C@H](C(=O)N[C@@H](CO)C(=O)N[C@@H](Cc1ccccc1)C(=O)N[C@@H](CCC(N)=O)C(=O)N[C@@H](CCCNC(=N)N)C(=O)N[C@@H](C)C(=O)N[C@@H](CCCCN)C(=O)N[C@@H](CO)C(=O)O)[C@@H](C)O` (H-SFRN[dTle]VGTGMKKTSFQRAKS-OH), the concentration for a half-maximal effect (EC50) on Nociceptin receptor is 0.282 nM; in test [1], 1.95 nM; at B2 bradykinin receptor it was 0.0339 nM; at Urotensin-2 receptor it was 3.47 nM; on Mu-type opioid receptor [3], 11 nM; in test [10], 31600 nM. Also, the EC50 is 2.34 nM in [13] and 0.049 nM at Substance-P receptor. For the same molecule, the Activity entry in test [2] was “Dose-dependent effect”. The Emax in [4] was 115%; in [5] it was 177%; in test [6], 139%; on Mu-type opioid receptor [7] it was 186%; in test [8], 445%; in test [12], less than 50%. The negative-log Kb (pKb) in [9] stood at 7.06. For the same molecule, in test [11], the Emax entry is “inactive”.

For the origin of these results see ChEMBL document CHEMBL1136992, “Further studies at neuropeptide s position 5: discovery of novel neuropeptide S receptor antagonists” (J Med Chem, 2009).
